# Reference: ChEMBL document CHEMBL1124798, “Design of peptidomimetic delta opioid receptor antagonists using the message-address concept” (J Med Chem, 1990)
# Where a SMILES comes first, the peptide text is derived from it. [ ]: non-standard residue; d: D form. The star is where a group is joined. Tyr(Nα,Nα-allyl2) = C=CCN(CC=C)[C@@H](Cc1ccc(O)cc1)C(=O)*; Aib = CC(C)(N)C(=O)O
# What was measured:
# [1] = target: Kappa-type opioid receptor (Cavia porcellus) (UniProt P41144); test: Antagonist potency was determined as the ratio of [antagonist] to (IC50 ratio-1) for Opioid receptor kappa 1; type: functional
# Procedure, shortened: (§1)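 Ke (nM) = [antagonist]/(IC50 ratio − 1). IC50 ratio is agonist IC50 with antagonist over the control IC50 in the same preparation. Antagonist preincubated 15 min. Agonists: DADLE in mouse vas deferens (δ); morphine (μ) and ethylketazocine (κ) in guinea pig ileum. n ≥ 3.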
# [2] = target: Kappa-type opioid receptor (Cavia porcellus) (UniProt P41144); test: Opioid receptor kappa 1 antagonistic activity was measured by the displacement of ethylketazocine in the guinea pig ileum at a concentration of 100 nM; type: functional, tissue-based
# Procedure, shortened: (§2)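 Guinea pig ileum. Antagonist (nM, as stated on line) incubated 15 min before testing. Agonists: morphine (μ) and ethylketazocine (κ).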
# [3] = target: Mu-type opioid receptor (Cavia porcellus) (UniProt P97266); test: Opioid receptor mu antagonistic activity was measured by the displacement of morphine in the guinea pig ileum at a concentration of 100 nM; type: functional, tissue-based; procedure, shortened: as §2
# [4] = target: Mu-type opioid receptor (Cavia porcellus) (UniProt P97266); test: Opioid receptor mu 1 antagonistic activity was measured by the displacement of morphine in the guinea pig ileum at a concentration of 100 nM; type: functional, tissue-based; procedure, shortened: as §2
# [5] = target: Delta-type opioid receptor (Mus musculus) (UniProt P32300); test: Opioid receptor delta 1 antagonistic activity was measured by the displacement of DADLE in the mouse vas deferens at a concentration of 100 nM; type: functional
# Procedure, shortened: (§3)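 Mouse vas deferens. Antagonist (nM, as stated on line) incubated with the preparation 15 min before testing. δ agonist [D-Ala2,D-Leu5]enkephalin.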
# [6] = target: Mu-type opioid receptor (Cavia porcellus) (UniProt P97266); test: Antagonist potency was determined as the ratio of [antagonist] to (IC50 ratio-1) for Opioid receptor mu 1; type: functional; procedure, shortened: as §1
# [7] = target: Kappa-type opioid receptor (Cavia porcellus) (UniProt P41144); test: Opioid receptor kappa antagonistic activity was measured by the displacement of ethylketazocine in the guinea pig ileum at a concentration of 100 nM; type: functional, tissue-based; procedure, shortened: as §2
# [8] = target: Delta-type opioid receptor (Mus musculus) (UniProt P32300); test: Opioid receptor delta antagonistic activity was measured by the displacement of DADLE in the mouse vas deferens at a concentration of 100 nM; type: functional; procedure, shortened: as §3
# [9] = target: Delta-type opioid receptor (Mus musculus) (UniProt P32300); test: Antagonist potency was determined as the ratio of [antagonist] to (IC50 ratio-1) for opioid receptor delta 1; type: functional; procedure, shortened: as §1
# [10] = target: Opioid receptors; mu & delta (Homo sapiens) (UniProt P41143+P35372); test: Selectivity ratio was determined from Ke value of Opioid receptor mu 1 and Opioid receptor delta 1; type: protein assay; settings: Cavia porcellus
# Procedure, shortened: (§4)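 Ratios of Ke values, μ/δ or κ/δ. Each Ke = [antagonist]/(IC50 ratio − 1). δ from DADLE in mouse vas deferens; μ (morphine) and κ (ethylketazocine) in guinea pig ileum. 15 min antagonist preincubation, n ≥ 3.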
# [11] = target: Opioid receptors; delta & kappa (Homo sapiens) (UniProt P41145+P41143); test: Selectivity ratio was determined from Ke value of Opioid receptor kappa 1 and Opioid receptor delta 1; type: protein assay; settings: Cavia porcellus; procedure, shortened: as §4
# Mu-type opioid receptor [12] = target: T1, Mu-type opioid receptor (Cavia porcellus, UniProt P97266); test: Binding affinity was measured by the displacement of [3H]- DAMGO in guinea pig brain membrane of opioid receptor mu; type: cell membranes
# Procedure, shortened: (§5)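 Radioligand displacement from guinea pig brain membranes, modified Werling method. μ sites: [3H]DAMGO. δ sites: [3H]DADLE with 1 μM DAMGO. κ sites: [3H]ethylketazocine with 1 μM DAMGO.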
# [13] = target: T2, Kappa-type opioid receptor (Cavia porcellus, UniProt P41144); test: Binding affinity was measured by the displacement of [3H]- EK in guinea pig brain membrane of opioid receptor kappa; type: cell membranes; procedure, shortened: as §5
# Mu-type opioid receptor [14] = target: T1, Mu-type opioid receptor; test: Binding affinity was measured by the displacement of [3H]- DAMGO in guinea pig brain membrane of Opioid receptor mu 1; type: cell membranes; procedure, shortened: as §5
# [15] = target: T2, Kappa-type opioid receptor; test: Binding affinity was measured by the displacement of [3H]- EK in guinea pig brain membrane of Opioid receptor kappa 1; type: cell membranes; procedure, shortened: as §5
# Opioid receptors; mu & delta (Homo sapiens), sequence (P35372 whole entry, looked up): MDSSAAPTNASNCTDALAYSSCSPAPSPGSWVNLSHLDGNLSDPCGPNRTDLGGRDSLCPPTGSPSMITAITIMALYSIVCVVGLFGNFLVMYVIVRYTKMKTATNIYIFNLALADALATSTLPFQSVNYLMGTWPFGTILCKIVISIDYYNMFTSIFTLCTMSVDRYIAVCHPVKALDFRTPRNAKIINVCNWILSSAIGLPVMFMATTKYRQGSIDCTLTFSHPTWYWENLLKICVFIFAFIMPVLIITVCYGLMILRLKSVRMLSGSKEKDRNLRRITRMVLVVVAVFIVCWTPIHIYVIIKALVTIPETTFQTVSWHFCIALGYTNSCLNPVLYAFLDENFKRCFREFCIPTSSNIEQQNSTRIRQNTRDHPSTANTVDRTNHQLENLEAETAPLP
# Opioid receptors; mu & delta (Homo sapiens), sequence (P41143 whole entry, looked up): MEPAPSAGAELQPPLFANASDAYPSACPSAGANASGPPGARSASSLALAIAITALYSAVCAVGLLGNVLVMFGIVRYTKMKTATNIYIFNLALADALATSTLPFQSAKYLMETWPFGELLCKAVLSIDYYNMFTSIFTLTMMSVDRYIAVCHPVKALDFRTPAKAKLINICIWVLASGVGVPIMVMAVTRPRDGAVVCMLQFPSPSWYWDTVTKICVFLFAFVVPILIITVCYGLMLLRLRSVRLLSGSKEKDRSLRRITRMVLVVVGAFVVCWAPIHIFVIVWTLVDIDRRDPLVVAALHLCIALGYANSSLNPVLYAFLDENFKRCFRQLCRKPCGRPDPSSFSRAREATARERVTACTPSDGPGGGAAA
# T1 sequence (P97266 whole entry): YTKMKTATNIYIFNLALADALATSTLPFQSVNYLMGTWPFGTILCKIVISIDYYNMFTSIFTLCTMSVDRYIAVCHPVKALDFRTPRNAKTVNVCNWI
# Mu-type opioid receptor (Cavia porcellus), sequence (P97266 whole entry): as above
# T2 sequence (P41144 whole entry): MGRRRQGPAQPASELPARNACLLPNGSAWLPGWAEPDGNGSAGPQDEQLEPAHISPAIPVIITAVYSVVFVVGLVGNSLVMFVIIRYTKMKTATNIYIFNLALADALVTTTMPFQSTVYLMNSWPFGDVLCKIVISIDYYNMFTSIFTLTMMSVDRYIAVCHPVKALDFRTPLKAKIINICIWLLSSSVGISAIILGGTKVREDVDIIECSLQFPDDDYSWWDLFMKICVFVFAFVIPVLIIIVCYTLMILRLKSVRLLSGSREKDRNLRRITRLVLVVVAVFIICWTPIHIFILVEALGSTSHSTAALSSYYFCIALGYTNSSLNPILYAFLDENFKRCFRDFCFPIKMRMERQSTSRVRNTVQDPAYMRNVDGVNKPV
# Kappa-type opioid receptor (Cavia porcellus), sequence (P41144 whole entry): as above
# Opioid receptors; delta & kappa (Homo sapiens), sequence (P41143 whole entry, looked up): as the sequence (P41143 whole entry, looked up) above
# Opioid receptors; delta & kappa (Homo sapiens), sequence (P41145 whole entry, looked up): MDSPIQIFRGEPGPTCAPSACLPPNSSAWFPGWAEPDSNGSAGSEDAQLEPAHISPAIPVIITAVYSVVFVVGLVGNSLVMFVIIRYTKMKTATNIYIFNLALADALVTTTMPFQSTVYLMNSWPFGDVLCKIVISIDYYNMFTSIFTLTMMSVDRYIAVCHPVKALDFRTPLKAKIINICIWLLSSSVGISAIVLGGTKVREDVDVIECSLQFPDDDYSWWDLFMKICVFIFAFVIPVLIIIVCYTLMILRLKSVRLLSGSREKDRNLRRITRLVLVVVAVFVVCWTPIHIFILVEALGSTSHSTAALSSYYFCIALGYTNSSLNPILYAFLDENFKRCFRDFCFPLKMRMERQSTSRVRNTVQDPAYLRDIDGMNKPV
# Delta-type opioid receptor (Mus musculus), sequence (P32300 whole entry): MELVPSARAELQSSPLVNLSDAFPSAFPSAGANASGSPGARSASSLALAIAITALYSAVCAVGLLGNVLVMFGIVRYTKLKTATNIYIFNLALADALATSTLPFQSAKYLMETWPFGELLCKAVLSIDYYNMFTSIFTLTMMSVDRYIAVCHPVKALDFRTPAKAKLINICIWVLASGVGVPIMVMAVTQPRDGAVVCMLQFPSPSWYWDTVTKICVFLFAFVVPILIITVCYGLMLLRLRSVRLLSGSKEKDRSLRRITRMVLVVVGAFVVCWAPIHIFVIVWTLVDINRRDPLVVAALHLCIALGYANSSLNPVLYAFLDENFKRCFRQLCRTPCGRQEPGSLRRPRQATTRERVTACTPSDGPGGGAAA
SMILES,Ke [1] [nM],IC50 ratio [2],IC50 ratio [3],IC50 ratio [4],IC50 ratio [5],Ke [6] [nM],IC50 ratio [7],IC50 ratio [8],Ke [9] [nM],Selectivity ratio [10],Selectivity ratio [11],Ki (Mu-type opioid receptor [12]) [µM],Ki [13] [µM],Ki (Mu-type opioid receptor [14]) [µM],Ki [15] [µM]
Cc1ccc2c3c([nH]c2c1)[C@@H]1Oc2c(O)ccc4c2[C@@]12CCN(CC1CC1)[C@H](C4)[C@]2(O)C3,> 143,1.7,2.8,2.8,30,55,1.7,30,3.5,16,> 41,,,,
COc1ccc2c3c1O[C@H]1c4[nH]c5ccccc5c4C[C@@]4(O)[C@@H](C2)N(CC2CC2)CC[C@]314,> 167,0.6,1.3,1.3,1.5,> 333,0.6,1.5,> 200,,,0.55,> 1,0.55,> 1
"C=CCN(CC=C)[C@@H](Cc1ccc(O)cc1)C(=O)NC(C)(C)C(=O)NC(C)(C)C(=O)N[C@@H](Cc1ccccc1)C(=O)N[C@@H](CC(C)C)C(=O)O ({Tyr(Nα,Nα-allyl2)}-[Aib][Aib]FL-OH)",> 1250,0.8,0.6,0.6,15.6,> 1670,0.8,15.6,69,> 24,> 18,> 1,> 1,> 1,> 1
Oc1ccc2c3c1O[C@H]1c4[nH]c5c(Br)cccc5c4C[C@@]4(O)[C@@H](C2)N(CC2CC2)CC[C@]314,> 143,1.7,2.2,2.2,85,83,1.7,85,1.2,71,> 121,0.029,0.333,0.029,0.333
Oc1ccc2c3c1O[C@H]1c4[nH]c5cc6ccccc6cc5c4C[C@@]4(O)[C@@H](C2)N(CC2CC2)CC[C@]314,> 100,0.91,0.85,0.85,4.7,> 118,0.91,4.7,27,> 4,> 4,,,,
CN1CC[C@]23c4c5ccc(O)c4O[C@H]2c2c(c4ccccc4n2C)C[C@@]3(O)[C@H]1C5,> 200,0.5,0.74,0.74,1.2,> 135,0.5,1.2,> 416,,,,,,
CC(=O)O[C@@]12Cc3c([nH]c4ccccc34)[C@@H]3Oc4c(O)ccc5c4[C@@]31CCN(CC1CC1)[C@@H]2C5,> 127,1.8,1.4,1.4,43,> 263,1.8,43,2.4,> 111,> 54,,,,
CN1CC[C@]23c4c5ccc(O)c4O[C@H]2c2[nH]c4ccccc4c2C[C@@]3(O)[C@H]1C5 [OXYMORPHINDOLE],> 167,0.6,0.9,0.9,1.6,> 111,0.6,1.6,5,,,0.468,4.47,0.468,4.47
Oc1ccc2c3c1O[C@H]1c4[nH]c5c(F)cccc5c4C[C@@]4(O)[C@@H](C2)N(CC2CC2)CC[C@]314,> 333,1.3,5.3,5.3,287,23,1.3,287,0.35,67,> 951,0.049,0.321,0.049,0.321
CC(C)(S)[C@@H](NC(=O)[C@H](Cc1ccc(O)cc1)NC(=O)CNC(=O)[C@H](NC(=O)[C@@H](N)Cc1ccccc1)C(C)(C)S)C(=O)O,,,,,,,,,,52,202,,,,
